From ChEMBL document CHEMBL1811756, “Discovery of novel c-Met kinase inhibitors bearing a thieno[2,3-d]pyrimidine or furo[2,3-d]pyrimidine scaffold” (Bioorg Med Chem, 2011) come the findings set out here.

The nature of data set [1]: Antitumor activity against human U87MG cells xenografted in nude mouse assessed as inhibition of tumor growth at 100 mg/kg. The class given is functional, U-87MG ATCC. The following applies: U-87 MG. A general note: In xenograft studies the graft and the host belong to different species.
Data set [2] has as its target T1, Hepatocyte growth factor receptor (Homo sapiens, UniProt P08581). Kind of data set: Inhibition of c-Met at 10 uM after 60 mins by ELISA. Put shortly: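 c-Met tyrosine kinase ELISA with Poly(Glu,Tyr) 4:1 substrate and 10 µM ATP in HEPES pH 7.4 buffer with Mg²⁺/Mn²⁺, run 60 min at 37 °C. Phosphotyrosine was detected with PY99 and an HRP secondary antibody, read at 490 nm. Percent inhibition was measured at a single compound concentration.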
(In general: ELISA stands for enzyme-linked immunosorbent assay.)

In data set [3] the target is T1, Hepatocyte growth factor receptor. Kind of data set: Inhibition of c-Met after 60 mins by ELISA. Put shortly:
(§1)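 ELISA on plates pre-coated with Poly(Glu,Tyr) 4:1 at 20 µg/mL. Detection used anti-phosphotyrosine PY99, then HRP anti-mouse IgG and o-phenylenediamine/H₂O₂, read at 490 nm. IC50 was calculated by the Logit method from ≥3 independent tests at six concentrations each.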

The test system of data set [4] is BaF3. Briefly: Antiproliferative activity against […] BAF3 cells expressing TPR-Met assessed as inhibition of cell growth at 10 uM. The class given is functional. The following applies: Mus musculus. Summed up: (§2)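 BaF3 cells stably expressing TPR-Met were seeded in 96-well plates. Next day they were exposed to compound at 10, 1 or 0.1 µM for 72 h. Growth was read by MTT at A570. Inhibition (%) = [1 − (A570/A570 control)] × 100.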

For data set [5], the system named is BaF3. Kind of data set: Antiproliferative activity against […] BAF3 cells expressing TPR-Met assessed as inhibition of cell growth at 1 uM. The format is functional. The following applies: Mus musculus. Put shortly: as §2
The subject of data set [6] is BaF3. Kind of data set: Antiproliferative activity against […] BAF3 cells expressing TPR-Met assessed as inhibition of cell growth at 0.1 uM. The format is functional. The following applies: Mus musculus. Summed up: as §2
For data set [7], the target named is Macrophage-stimulating protein receptor (Homo sapiens, UniProt Q04912). Kind of data set: Inhibition of RON. Summed up: as §1
Macrophage-stimulating protein receptor, sequence (Q04912 25-304 limits assumed): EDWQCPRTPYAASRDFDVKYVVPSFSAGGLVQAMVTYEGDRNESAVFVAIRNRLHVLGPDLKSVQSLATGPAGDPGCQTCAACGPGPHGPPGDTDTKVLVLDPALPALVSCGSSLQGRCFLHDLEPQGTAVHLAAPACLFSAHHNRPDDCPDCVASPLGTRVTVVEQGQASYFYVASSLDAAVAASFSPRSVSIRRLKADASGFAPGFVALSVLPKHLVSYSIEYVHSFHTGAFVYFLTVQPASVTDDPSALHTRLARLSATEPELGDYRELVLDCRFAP
Macrophage-stimulating protein receptor, sequence (Q04912 310-1400 limits assumed): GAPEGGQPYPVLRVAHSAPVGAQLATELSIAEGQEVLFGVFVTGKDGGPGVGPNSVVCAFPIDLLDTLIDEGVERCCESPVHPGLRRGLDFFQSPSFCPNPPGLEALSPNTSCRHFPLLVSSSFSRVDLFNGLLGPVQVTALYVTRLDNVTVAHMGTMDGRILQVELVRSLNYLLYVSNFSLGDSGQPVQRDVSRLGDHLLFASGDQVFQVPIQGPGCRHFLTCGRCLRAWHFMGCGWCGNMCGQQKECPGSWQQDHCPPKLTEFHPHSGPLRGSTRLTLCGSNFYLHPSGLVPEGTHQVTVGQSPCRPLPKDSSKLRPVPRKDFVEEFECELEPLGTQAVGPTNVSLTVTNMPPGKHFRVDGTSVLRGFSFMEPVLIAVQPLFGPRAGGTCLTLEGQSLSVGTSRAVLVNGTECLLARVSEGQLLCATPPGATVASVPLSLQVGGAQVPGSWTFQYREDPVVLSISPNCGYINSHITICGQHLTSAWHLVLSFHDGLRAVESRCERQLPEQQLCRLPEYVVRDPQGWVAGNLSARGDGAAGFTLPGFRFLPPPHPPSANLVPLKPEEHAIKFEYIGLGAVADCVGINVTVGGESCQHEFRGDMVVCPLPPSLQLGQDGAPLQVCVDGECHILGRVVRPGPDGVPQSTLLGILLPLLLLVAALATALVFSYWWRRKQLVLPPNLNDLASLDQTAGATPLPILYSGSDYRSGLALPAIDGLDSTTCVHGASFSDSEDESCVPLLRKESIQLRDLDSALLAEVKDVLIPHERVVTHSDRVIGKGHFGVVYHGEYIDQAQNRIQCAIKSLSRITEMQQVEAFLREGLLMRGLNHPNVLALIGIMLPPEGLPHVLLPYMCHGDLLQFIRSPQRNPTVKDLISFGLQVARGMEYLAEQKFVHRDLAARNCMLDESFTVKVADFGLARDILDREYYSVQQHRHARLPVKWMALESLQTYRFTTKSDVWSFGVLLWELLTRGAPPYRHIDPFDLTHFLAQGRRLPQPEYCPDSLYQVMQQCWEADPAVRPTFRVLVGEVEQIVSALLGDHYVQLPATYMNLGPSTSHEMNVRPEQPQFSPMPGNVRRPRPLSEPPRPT
Data set [8] concerns the target Platelet-derived growth factor receptor alpha (Homo sapiens, UniProt P16234). Briefly: Inhibition of PDGFRalpha. Put shortly: as §1
Data set [9] has as its target Proto-oncogene tyrosine-protein kinase receptor Ret (Homo sapiens, UniProt P07949). Briefly: Inhibition of RET. Put shortly:
as §1

Data set [10] deals with Receptor tyrosine-protein kinase erbB-2 (Homo sapiens, UniProt P04626). Briefly: Inhibition of ERBB2. Summed up:
as §1

Data set [11] addresses Receptor tyrosine-protein kinase erbB-4 (Homo sapiens, UniProt Q15303). Briefly: Inhibition of ERBB4. Put shortly: as §1
The target in data set [12] is Proto-oncogene tyrosine-protein kinase Src (Homo sapiens, UniProt P12931). Kind of data set: Inhibition of c-SRC. Put shortly: as §1
Proto-oncogene tyrosine-protein kinase Src, sequence (P12931 2-536 limits assumed): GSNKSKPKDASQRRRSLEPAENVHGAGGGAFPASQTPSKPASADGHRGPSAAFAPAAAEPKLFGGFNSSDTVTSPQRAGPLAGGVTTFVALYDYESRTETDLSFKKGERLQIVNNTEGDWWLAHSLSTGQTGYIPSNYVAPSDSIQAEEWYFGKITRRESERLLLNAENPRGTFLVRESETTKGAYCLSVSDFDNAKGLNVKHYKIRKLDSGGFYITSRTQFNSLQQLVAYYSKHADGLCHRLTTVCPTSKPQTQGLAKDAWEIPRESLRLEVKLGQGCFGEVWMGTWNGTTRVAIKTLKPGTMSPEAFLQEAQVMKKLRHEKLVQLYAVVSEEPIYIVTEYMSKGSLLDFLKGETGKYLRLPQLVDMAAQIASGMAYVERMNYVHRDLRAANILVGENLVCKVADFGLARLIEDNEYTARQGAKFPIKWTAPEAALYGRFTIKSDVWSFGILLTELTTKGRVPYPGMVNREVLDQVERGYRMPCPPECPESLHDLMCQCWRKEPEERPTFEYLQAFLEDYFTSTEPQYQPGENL
Data set [13] addresses Tyrosine-protein kinase ABL1 (Homo sapiens, UniProt P00519). Kind of data set: Inhibition of Abl. Summed up: as §1
In a further data set the target is Ephrin type-A receptor 2 (Homo sapiens, UniProt P29317). Kind of data set: Inhibition of EPHA2. Summed up: as §1
In another data set the target is T2, Ephrin type-B receptor 2 (Homo sapiens, UniProt P29323).
T2 sequence (P29323 whole entry): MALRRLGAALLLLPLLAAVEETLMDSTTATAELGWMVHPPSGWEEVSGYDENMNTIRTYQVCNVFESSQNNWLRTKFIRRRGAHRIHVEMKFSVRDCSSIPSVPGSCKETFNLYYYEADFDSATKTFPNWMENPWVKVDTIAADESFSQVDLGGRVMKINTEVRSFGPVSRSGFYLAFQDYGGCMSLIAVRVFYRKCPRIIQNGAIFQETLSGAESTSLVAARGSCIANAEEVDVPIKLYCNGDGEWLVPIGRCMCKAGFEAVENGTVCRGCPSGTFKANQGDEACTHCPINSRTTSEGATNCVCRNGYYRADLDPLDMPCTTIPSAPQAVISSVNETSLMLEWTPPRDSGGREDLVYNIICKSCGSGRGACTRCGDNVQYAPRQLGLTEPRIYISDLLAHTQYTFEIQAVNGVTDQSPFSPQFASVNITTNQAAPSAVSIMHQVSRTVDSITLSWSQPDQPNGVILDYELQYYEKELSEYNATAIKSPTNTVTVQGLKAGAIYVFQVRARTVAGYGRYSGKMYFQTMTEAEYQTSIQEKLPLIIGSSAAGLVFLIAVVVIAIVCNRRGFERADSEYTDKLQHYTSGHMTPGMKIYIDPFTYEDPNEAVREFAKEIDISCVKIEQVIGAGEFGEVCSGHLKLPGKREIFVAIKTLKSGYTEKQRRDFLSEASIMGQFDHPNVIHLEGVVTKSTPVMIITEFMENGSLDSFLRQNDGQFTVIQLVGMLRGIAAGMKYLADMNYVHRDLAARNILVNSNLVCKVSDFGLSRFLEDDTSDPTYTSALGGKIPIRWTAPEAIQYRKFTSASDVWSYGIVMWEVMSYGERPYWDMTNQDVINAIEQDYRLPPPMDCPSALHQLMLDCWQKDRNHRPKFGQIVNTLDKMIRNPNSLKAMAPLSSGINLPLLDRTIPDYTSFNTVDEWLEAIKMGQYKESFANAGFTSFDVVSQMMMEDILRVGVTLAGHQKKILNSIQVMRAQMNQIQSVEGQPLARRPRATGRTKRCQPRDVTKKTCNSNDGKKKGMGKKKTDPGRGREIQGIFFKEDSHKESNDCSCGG
Kind of data set: Inhibition of EPHB2. Summed up:
as §1

Data set [14] concerns the target Insulin-like growth factor 1 receptor (Homo sapiens, UniProt P08069). Briefly: Inhibition of IGF1R. Summed up: as §1
Data set [15] concerns the target Fibroblast growth factor receptor 1 (Homo sapiens, UniProt P11362). Briefly: Inhibition of FGFR1. Summed up:
as §1

Data set [16] deals with Vascular endothelial growth factor receptor 1 (Homo sapiens, UniProt P17948). Briefly: Inhibition of FLT1. Summed up: as §1
In a further data set the test system is Mus musculus. Kind of data set: Toxicity in nude mouse xenografted with human U87MG cells assessed as body weight loss at 100 mg/kg, ip for 3 weeks. The following applies: in vivo, 504 h. Also noted: dose 100 mg/kg, route intraperitoneal. The class given is organism-based, U-87MG ATCC. Summed up: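 Nude mice bearing U-87MG tumor fragments were dosed ip 7 days/week for 3 weeks, n = 6 per group, versus vehicle controls. Body weight was monitored during treatment.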

A short description of data set [17]: Half life in mouse at 10 mg/kg, iv and 20 mg/kg, po. Particulars: in vivo. The format is ADME, organism-based. Put shortly: (§3)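 Pharmacokinetics were run in mice after a single dose of 10 mg/kg iv or 20 mg/kg po.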
The nature of data set [18]: Clearance in mouse at 10 mg/kg, iv. The format is ADME, organism-based. More on the design: dose 10 mg/kg, route intravenous. The following applies: in vivo. Put shortly: as §3
Data set [19] is described as follows: Oral bioavailability in mouse at 20 mg/kg. The format is ADME, organism-based. The following applies: in vivo. Summed up: as §3
Data set [20] in a line: Aqueous solubility of the compound. The class given is physicochemical. The following applies: buffer.
The target in data set [21] is T1, Hepatocyte growth factor receptor. Particulars: BaF3, 0.1 to 10 uM.
The target is the same in data set [22]. Particulars: BaF3, 0.1-10 uM.

The source made the active and inactive calls. No cut-off for these calls is given here.

T1 sequence (P08581 whole entry): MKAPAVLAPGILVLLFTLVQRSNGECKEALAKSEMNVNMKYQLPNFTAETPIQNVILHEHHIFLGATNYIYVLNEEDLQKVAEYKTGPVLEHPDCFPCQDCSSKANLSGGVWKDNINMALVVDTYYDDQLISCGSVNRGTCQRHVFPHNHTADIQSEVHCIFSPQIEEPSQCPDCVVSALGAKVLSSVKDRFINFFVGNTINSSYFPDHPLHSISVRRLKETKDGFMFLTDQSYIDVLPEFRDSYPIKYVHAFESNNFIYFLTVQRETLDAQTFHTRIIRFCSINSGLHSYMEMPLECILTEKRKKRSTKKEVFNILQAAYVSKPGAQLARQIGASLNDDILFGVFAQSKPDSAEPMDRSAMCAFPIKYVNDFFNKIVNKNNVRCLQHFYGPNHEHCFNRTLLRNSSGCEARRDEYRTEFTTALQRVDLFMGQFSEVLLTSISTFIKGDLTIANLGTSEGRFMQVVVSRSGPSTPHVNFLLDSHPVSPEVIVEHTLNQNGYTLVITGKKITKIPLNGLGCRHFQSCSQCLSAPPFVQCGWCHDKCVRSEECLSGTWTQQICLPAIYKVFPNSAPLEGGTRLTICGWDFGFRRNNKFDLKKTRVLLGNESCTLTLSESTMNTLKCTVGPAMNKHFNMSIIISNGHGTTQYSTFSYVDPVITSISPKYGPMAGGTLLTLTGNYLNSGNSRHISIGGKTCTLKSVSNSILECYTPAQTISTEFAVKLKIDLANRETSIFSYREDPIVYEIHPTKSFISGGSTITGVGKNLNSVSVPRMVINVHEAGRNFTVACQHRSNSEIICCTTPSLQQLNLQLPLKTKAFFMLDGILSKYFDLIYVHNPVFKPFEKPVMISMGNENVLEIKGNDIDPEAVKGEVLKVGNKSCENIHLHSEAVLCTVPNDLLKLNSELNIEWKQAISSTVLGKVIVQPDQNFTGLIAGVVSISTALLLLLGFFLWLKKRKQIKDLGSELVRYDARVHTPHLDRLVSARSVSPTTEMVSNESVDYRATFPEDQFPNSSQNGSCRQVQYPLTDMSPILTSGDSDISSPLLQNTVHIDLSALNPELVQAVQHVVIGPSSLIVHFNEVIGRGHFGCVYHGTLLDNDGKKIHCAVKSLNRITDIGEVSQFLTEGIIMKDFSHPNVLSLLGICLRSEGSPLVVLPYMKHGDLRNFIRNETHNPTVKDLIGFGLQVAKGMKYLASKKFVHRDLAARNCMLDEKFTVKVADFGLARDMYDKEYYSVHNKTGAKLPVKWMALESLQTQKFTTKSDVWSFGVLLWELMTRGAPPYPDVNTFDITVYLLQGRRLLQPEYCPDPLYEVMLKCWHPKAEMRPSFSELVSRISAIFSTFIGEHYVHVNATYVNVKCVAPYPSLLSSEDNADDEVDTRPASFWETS
Platelet-derived growth factor receptor alpha, sequence (P16234 whole entry): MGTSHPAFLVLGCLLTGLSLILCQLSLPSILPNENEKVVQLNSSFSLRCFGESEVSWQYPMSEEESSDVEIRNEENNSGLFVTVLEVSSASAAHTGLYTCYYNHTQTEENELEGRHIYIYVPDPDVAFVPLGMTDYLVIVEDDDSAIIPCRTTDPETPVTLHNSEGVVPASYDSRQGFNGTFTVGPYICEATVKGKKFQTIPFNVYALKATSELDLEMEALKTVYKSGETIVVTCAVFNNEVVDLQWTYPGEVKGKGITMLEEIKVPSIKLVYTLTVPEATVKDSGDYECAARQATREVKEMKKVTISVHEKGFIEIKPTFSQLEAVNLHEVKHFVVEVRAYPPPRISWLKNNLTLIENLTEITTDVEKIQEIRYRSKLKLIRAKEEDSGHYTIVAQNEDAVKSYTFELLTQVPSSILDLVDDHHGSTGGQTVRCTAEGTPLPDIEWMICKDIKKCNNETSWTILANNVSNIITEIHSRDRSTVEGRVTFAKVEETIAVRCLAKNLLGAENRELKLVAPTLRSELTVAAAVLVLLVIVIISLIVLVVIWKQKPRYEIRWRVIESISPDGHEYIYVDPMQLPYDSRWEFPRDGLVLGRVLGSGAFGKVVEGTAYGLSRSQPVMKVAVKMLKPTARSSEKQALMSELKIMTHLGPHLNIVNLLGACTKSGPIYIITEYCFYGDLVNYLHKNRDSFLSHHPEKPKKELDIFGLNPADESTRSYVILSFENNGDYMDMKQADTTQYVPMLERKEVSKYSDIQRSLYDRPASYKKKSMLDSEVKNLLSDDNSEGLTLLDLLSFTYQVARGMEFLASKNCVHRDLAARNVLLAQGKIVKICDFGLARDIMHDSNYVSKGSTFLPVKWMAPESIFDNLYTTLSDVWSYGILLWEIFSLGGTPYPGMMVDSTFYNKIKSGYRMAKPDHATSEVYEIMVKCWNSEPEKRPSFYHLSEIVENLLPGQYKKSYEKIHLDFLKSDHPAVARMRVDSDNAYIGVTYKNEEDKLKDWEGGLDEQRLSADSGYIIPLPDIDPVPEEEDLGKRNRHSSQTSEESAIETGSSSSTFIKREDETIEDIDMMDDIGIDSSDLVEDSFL

The inhibition in vivo is the relative decrease from the control value, in per cent. Regarding `COc1cc2nccc(Oc3ccc(NC(=S)NC(=O)Cc4ccccc4)cc3F)c2cc1OC`, in [1], the inhibition in vivo at 100 mg/kg worked out at 70%.

As usually defined, the inhibition is the change of the read-out against control, counted positive when it falls. As usually defined, the IC50 is the point on the concentration scale where inhibition reaches its midpoint. The low end stands for higher potency, the high end for lower potency. As a reminder, the half-life is how long it takes for the measured level to halve. Lower therefore signals fast loss. The clearance is a measure of how efficiently the substance is removed, as volume per time. Read a low clearance as a low capacity for elimination. A word on the bioavailability: it is the share of a dose that reaches the circulation, judged against a reference dose that is usually intravenous. Turning to `O=C(Nc1ccc(Oc2ncnc3scc(-c4ccccc4)c23)c(F)c1)c1cccn(-c2ccc(F)cc2)c1=O`, the inhibition in data set [2] was 94.3%. The IC50 is 0.0357 µM in [3]; 0.0504 µM in data set [7]; more than 10 µM in data set [8]; more than 10 µM in data set [9]; more than 10 µM in data set [10]; more than 10 µM in [11]. The IC50 (in [12]; in [13]; against Ephrin type-A receptor 2; at Ephrin type-B receptor 2; in data set [14]; in data set [15]) was more than 10 µM each time. In [16], this compound displayed an IC50 of more than 10 µM. Moreover, in the data set with BaF3 [4], the inhibition at 10 µM was determined as 94.6%. In addition, the inhibition at 1 µM in the data set with BaF3 [5] is 69.5%. Moreover, the inhibition at 0.1 µM in the data set on BaF3 [6] was -10.5%. In addition, the Activity entry in the data set on Mus musculus is reported as “Non-toxic”. This compound had a half-life in data set [17] of 1.67 h. Moreover, in data set [18], the clearance was 2.83 L/h/kg. The compound also registered a bioavailability in data set [19] of 5%. Moreover, the solubility entry in data set [20] is recorded as “Insoluble”. Also, the inhibition entry in data set [21] and in data set [22] was “Active” in each case.
